Experimental data published in ChEMBL document CHEMBL1649571, “In vitro activity of TR-700, the active ingredient of the antibacterial prodrug TR-701, a novel oxazolidinone antibacterial agent” (2009).
In brackets after ≈: the same amount, converted by molar mass.

Columns and labels:
Assay type in all cases: functional
[1] = tested on: Staphylococcus aureus; assay: Antibacterial activity against methicillin-susceptible Staphylococcus aureus by CLSI M7-A7 broth microdilution method
Method in brief: (§1)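 Reference broth microdilution MIC under aerobic conditions on recent (2005–2008) clinical isolates from U.S. and non-U.S. sites. QC strains run alongside, required to fall within published CLSI ranges.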

[2] = tested on: Staphylococcus epidermidis; assay: Antibacterial activity against methicillin-resistant Staphylococcus epidermidis by CLSI M7-A7 broth microdilution method; method in brief: as §1
[3] = tested on: Staphylococcus aureus; assay: Antibacterial activity against community-acquired methicillin-resistant Staphylococcus aureus by CLSI M7-A7 broth microdilution method; method in brief: as §1
[4] = tested on: Staphylococcus aureus; assay: Antibacterial activity against methicillin-resistant Staphylococcus aureus by CLSI M7-A7 broth microdilution method; method in brief: as §1
[5] = tested on: Staphylococcus epidermidis; assay: Antibacterial activity against methicillin-susceptible Staphylococcus epidermidis by CLSI M7-A7 broth microdilution method
[6] = tested on: Streptococcus pyogenes; assay: Antibacterial activity against Streptococcus pyogenes by CLSI M7-A7 broth microdilution broth microdilution method; method in brief: as §1
[7] = tested on: Enterococcus faecium; assay: Antibacterial activity against vancomycin-susceptible Enterococcus faecium by CLSI M7-A7 broth microdilution method; method in brief: as §1
[8] = tested on: Enterococcus faecium; assay: Antibacterial activity against vancomycin-resistant Enterococcus faecium by CLSI M7-A7 broth microdilution method; method in brief: as §1
[9] = tested on: Streptococcus pneumoniae; assay: Antibacterial activity against penicillin-susceptible Streptococcus pneumoniae by CLSI M7-A7 broth microdilution method; method in brief: as §1
[10] = tested on: Streptococcus agalactiae; assay: Antibacterial activity against Streptococcus agalactiae by CLSI M7-A7 broth microdilution method; method in brief: as §1
[11] = tested on: Bacteroides ovatus; assay: Antibacterial activity against Bacteroides ovatus by CLSI M11-A7 agar dilution method
Method in brief: (§2)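 Recent (2005 to 2008) clinical isolates. Anaerobes grown 48 h in an anaerobic glove box, with inoculum suspensions made in prereduced broth inside the box. A Steers replicator stamped the inoculum onto drug-supplemented agar. After absorption, plates were incubated 48 h at 37°C, then removed from the box and the MIC read. QC strains were run against the CLSI ranges.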

[12] = tested on: Moraxella catarrhalis; assay: Antibacterial activity against Moraxella catarrhalis by CLSI M7-A7 broth microdilution method
Method in brief: (§3)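 Recent (2005 to 2008) clinical isolates from U.S. (80%) and non-U.S. (20%) sites. Aerobic MICs were determined by CLSI reference broth microdilution, with quality control strains checked against the published CLSI ranges.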

[13] = tested on: Prevotella sp.; assay: Antibacterial activity against Prevotella sp. by CLSI M11-A7 agar dilution method; method in brief: as §2
[14] = tested on: Peptostreptococcus anaerobius; assay: Antibacterial activity against Peptostreptococcus anaerobius by CLSI M11-A7 agar dilution method; method in brief: as §2
[15] = tested on: Streptococcus pneumoniae; assay: Antibacterial activity against penicillin-resistant Streptococcus pneumoniae by CLSI M7-A7 broth microdilution method; method in brief: as §1
[16] = tested on: Phocaeicola vulgatus; assay: Antibacterial activity against Bacteroides vulgatus by CLSI M11-A7 agar dilution method; method in brief: as §2
[17] = tested on: Enterococcus faecalis; assay: Antibacterial activity against vancomycin-susceptible Enterococcus faecalis by CLSI M7-A7 broth microdilution method; method in brief: as §1
[18] = tested on: Bacteroides thetaiotaomicron; assay: Antibacterial activity against Bacteroides thetaiotaomicron by CLSI M11-A7 agar dilution method; method in brief: as §2
[19] = tested on: Haemophilus influenzae; assay: Antibacterial activity against Haemophilus influenzae by CLSI M7-A7 broth microdilution method; method in brief: as §3
[20] = tested on: Porphyromonas asaccharolytica; assay: Antibacterial activity against Porphyromonas asaccharolytica by CLSI M11-A7 agar dilution method; method in brief: as §2
[21] = tested on: Bacteroides fragilis; assay: Antibacterial activity against Bacteroides fragilis by CLSI M11-A7 agar dilution method; method in brief: as §2
[22] = tested on: Clostridium perfringens; assay: Antibacterial activity against Clostridium perfringens by CLSI M11-A7 agar dilution method
Method in brief: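 Reference agar dilution MIC on recent (2005–2008) clinical isolates. Cultures grown 48 h in an anaerobic glove box; inoculum suspended in prereduced broth inside the box and stamped by Steers replicator onto drug-supplemented agar. Plates incubated 48 h at 37°C before MIC reading. QC strains run alongside, required to fall within CLSI ranges.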

[23] = tested on: Enterococcus faecalis; assay: Antibacterial activity against vancomycin-resistant Enterococcus faecalis by CLSI M7-A7 broth microdilution method; method in brief: as §1
[24] = tested on: Parvimonas micra; assay: Antibacterial activity against Peptostreptococcus micros by CLSI M11-A7 agar dilution method; method in brief: as §2
[25] = tested on: Streptococcus pneumoniae; assay: Antibacterial activity against penicillin-intermediate Streptococcus pneumoniae by CLSI M7-A7 broth microdilution method; method in brief: as §1

For `Cc1onc(-c2ccccc2)c1C(=O)N[C@@H]1C(=O)N2[C@@H]1SC(C)(C)[C@@H]2C(=O)O` [OXACILLIN], the MIC50 [1] was 0.25 µg/mL (≈ 0.623 µM), the MIC90 [1] was 0.5 µg/mL (≈ 1.25 µM) and the MIC50 [2] was 16 µg/mL (≈ 39.9 µM). It also gave an MIC90 [2] of over 32 µg/mL, an MIC50 [3] of 32 µg/mL (≈ 79.7 µM) and an MIC90 [3] of 32 µg/mL (≈ 79.7 µM). For the same compound, the MIC50 [4] was 32 µg/mL (≈ 79.7 µM), the MIC90 [4] was 32 µg/mL (≈ 79.7 µM) and the MIC50 [5] was 0.12 µg/mL (≈ 0.299 µM). It also gave an MIC90 [5] of 0.25 µg/mL (≈ 0.623 µM).
Work on `CC(=O)NC[C@H]1CN(c2ccc(N3CCOCC3)c(F)c2)C(=O)O1` [LINEZOLID] yielded an MIC50 [6] of 1 µg/mL (≈ 2.96 µM), an MIC90 [6] of 2 µg/mL (≈ 5.93 µM) and an MIC50 [7] of 2 µg/mL (≈ 5.93 µM). For the same compound, the MIC90 [7] was 4 µg/mL (≈ 11.9 µM), the MIC50 [8] was 2 µg/mL (≈ 5.93 µM) and the MIC90 [8] was 2 µg/mL (≈ 5.93 µM). It also gave an MIC50 [9] of 1 µg/mL (≈ 2.96 µM), an MIC90 [9] of 1 µg/mL (≈ 2.96 µM) and an MIC50 [10] of 2 µg/mL (≈ 5.93 µM). It also gave an MIC90 [10] of 2 µg/mL (≈ 5.93 µM), an MIC50 [11] of 8 µg/mL (≈ 23.7 µM) and an MIC90 [11] of 8 µg/mL (≈ 23.7 µM). The MIC50 [12] was 8 µg/mL (≈ 23.7 µM), the MIC90 [12] was 8 µg/mL (≈ 23.7 µM) and the MIC50 [13] was 2 µg/mL (≈ 5.93 µM). It also gave an MIC90 [13] of 4 µg/mL (≈ 11.9 µM), an MIC50 [14] of 1 µg/mL (≈ 2.96 µM) and an MIC90 [14] of 2 µg/mL (≈ 5.93 µM). The MIC50 [15] was 1 µg/mL (≈ 2.96 µM), the MIC90 [15] was 1 µg/mL (≈ 2.96 µM) and the MIC [16] was 2 µg/mL (≈ 5.93 µM). For the same compound, the MIC50 [16] was 2 µg/mL (≈ 5.93 µM), the MIC90 [16] was 4 µg/mL (≈ 11.9 µM) and the MIC50 [17] was 2 µg/mL (≈ 5.93 µM). It also gave an MIC90 [17] of 2 µg/mL (≈ 5.93 µM), an MIC [18] of 4 µg/mL (≈ 11.9 µM) and an MIC50 [18] of 4 µg/mL (≈ 11.9 µM). It also gave an MIC90 [18] of 8 µg/mL (≈ 23.7 µM), an MIC50 [19] of 16 µg/mL (≈ 47.4 µM) and an MIC90 [19] of 32 µg/mL (≈ 94.9 µM). For the same compound, the MIC50 [1] was 2 µg/mL (≈ 5.93 µM), the MIC90 [1] was 4 µg/mL (≈ 11.9 µM) and the MIC50 [20] was 1 µg/mL (≈ 2.96 µM). It also gave an MIC90 [20] of 2 µg/mL (≈ 5.93 µM), an MIC50 [2] of 1 µg/mL (≈ 2.96 µM) and an MIC90 [2] of 2 µg/mL (≈ 5.93 µM). It also gave an MIC [21] of 4 µg/mL (≈ 11.9 µM), an MIC50 [21] of 4 µg/mL (≈ 11.9 µM) and an MIC90 [21] of 4 µg/mL (≈ 11.9 µM). It also gave an MIC50 [22] of 2 µg/mL (≈ 5.93 µM), an MIC90 [22] of 4 µg/mL (≈ 11.9 µM) and an MIC50 [3] of 2 µg/mL (≈ 5.93 µM). The MIC90 [3] was 4 µg/mL (≈ 11.9 µM), the MIC50 [4] was 2 µg/mL (≈ 5.93 µM) and the MIC90 [4] was 4 µg/mL (≈ 11.9 µM). The MIC50 [23] was 2 µg/mL (≈ 5.93 µM), the MIC90 [23] was 2 µg/mL (≈ 5.93 µM) and the MIC50 [5] was 1 µg/mL (≈ 2.96 µM). The MIC90 [5] was 2 µg/mL (≈ 5.93 µM), the MIC50 [24] was 1 µg/mL (≈ 2.96 µM) and the MIC90 [24] was 2 µg/mL (≈ 5.93 µM). It also gave an MIC50 [25] of 1 µg/mL (≈ 2.96 µM) and an MIC90 [25] of 1 µg/mL (≈ 2.96 µM).
`CN[C@H](CC(C)C)C(=O)N[C@H]1C(=O)N[C@@H](CC(N)=O)C(=O)N[C@H]2C(=O)N[C@H]3C(=O)N[C@H](C(=O)N[C@H](C(=O)O)c4cc(O)cc(O)c4-c4cc3ccc4O)[C@H](O)c3ccc(c(Cl)c3)Oc3cc2cc(c3O[C@@H]2O[C@H](CO)[C@@H](O)[C@H](O)[C@H]2O[C@H]2C[C@](C)(N)[C@H](O)[C@H](C)O2)Oc2ccc(cc2Cl)[C@H]1O` [VANCOMYCIN] showed an MIC50 [6] of 0.5 µg/mL (≈ 0.345 µM), an MIC90 [6] of 0.5 µg/mL (≈ 0.345 µM) and an MIC50 [7] of 1 µg/mL (≈ 0.69 µM). It also gave an MIC90 [7] of 1 µg/mL (≈ 0.69 µM), an MIC50 [8] of over 32 µg/mL and an MIC90 [8] of over 32 µg/mL. For the same compound, the MIC50 [9] was 0.25 µg/mL (≈ 0.173 µM), the MIC90 [9] was 0.5 µg/mL (≈ 0.345 µM) and the MIC50 [10] was 0.5 µg/mL (≈ 0.345 µM). It also gave an MIC90 [10] of 0.5 µg/mL (≈ 0.345 µM), an MIC50 [15] of 0.25 µg/mL (≈ 0.173 µM) and an MIC90 [15] of 0.5 µg/mL (≈ 0.345 µM). The MIC50 [17] was 1 µg/mL (≈ 0.69 µM), the MIC90 [17] was 2 µg/mL (≈ 1.38 µM) and the MIC50 [1] was 1 µg/mL (≈ 0.69 µM). For the same compound, the MIC90 [1] was 1 µg/mL (≈ 0.69 µM), the MIC50 [2] was 2 µg/mL (≈ 1.38 µM) and the MIC90 [2] was 2 µg/mL (≈ 1.38 µM). For the same compound, the MIC50 [3] was 4 µg/mL (≈ 2.76 µM), the MIC90 [3] was 4 µg/mL (≈ 2.76 µM) and the MIC50 [4] was 1 µg/mL (≈ 0.69 µM). It also gave an MIC90 [4] of 1 µg/mL (≈ 0.69 µM), an MIC50 [23] of over 32 µg/mL and an MIC90 [23] of over 32 µg/mL. The MIC50 [5] was 2 µg/mL (≈ 1.38 µM), the MIC90 [5] was 2 µg/mL (≈ 1.38 µM) and the MIC [25] was 0.25 µg/mL (≈ 0.173 µM). It also gave an MIC50 [25] of 0.25 µg/mL (≈ 0.173 µM) and an MIC90 [25] of 0.5 µg/mL (≈ 0.345 µM).
